# High-throughput results from PubChem.
# Fibroblast inh = blocks proliferation of human lung fibroblasts; LL 47 human lung fibroblast viability, ATP luminescence; hits give low values; viability, % at 10 µM; 1.1% of 85,000 active;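 active means viability at or below 50% in the single dose screen; inactive means viability above 50%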;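 further: compound exposure lasted 72 h before the ATP readout; 100% = median luminescence of untreated cell-only wells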
#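 Material: human lung fibroblast line LL 47, low passage; Evaluation: viability percentage against median untreated-cell control; Buffer or medium: 15% FBS in IMEM; Incubation: 72 h compound exposure at 37 °C after overnight plating; Dosing: 0.1% DMSO in all compound wells; Measured by: CellTiter-Glo luminescence.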
# HUVEC inhibit = human endothelial cell proliferation inhibition | viability, % at 10 µM (by protocol) | 1.1% of 86,000 active | HUVEC proliferation, CellTiter-Glo luminescence, 72 h; hits give low values;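 active means viability at or below 30%; inactive means viability above 30%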;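 further: 100% = median luminescence of DMSO-only cell control wells on each plate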
# H69AR growth 86K = growth inhibitors of human H69AR lung tumor cells; H69AR lung tumor viability, ATP luminescence, 72 h; hits give low values; viability, % at 10 µM; 6% of 85,000 active;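 active means viability at or below 40%; inactive means viability above 40%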;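 further: multidrug resistant small cell line overexpressing MRP-1 efflux transporter; 100% = mean luminescence of untreated control wells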
# Pyk2 oligo antag = blocks oligomerization of human Pyk2 in cells; Q293 cells, Pyk2 FERM NanoBiT luminescence; hits give low values; z-score (the deposit names both 25 µM and 10 µM); 0.83% of 99,000 active; Q14289;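 active means Z-score of -3 or lower, scaled per plate to the spread of control and sample wells; inactive means z-score above -3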;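 further: negative z-score means lost luminescence so less FERM oligomerization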
# Target sequence (Q14289 whole entry, looked up): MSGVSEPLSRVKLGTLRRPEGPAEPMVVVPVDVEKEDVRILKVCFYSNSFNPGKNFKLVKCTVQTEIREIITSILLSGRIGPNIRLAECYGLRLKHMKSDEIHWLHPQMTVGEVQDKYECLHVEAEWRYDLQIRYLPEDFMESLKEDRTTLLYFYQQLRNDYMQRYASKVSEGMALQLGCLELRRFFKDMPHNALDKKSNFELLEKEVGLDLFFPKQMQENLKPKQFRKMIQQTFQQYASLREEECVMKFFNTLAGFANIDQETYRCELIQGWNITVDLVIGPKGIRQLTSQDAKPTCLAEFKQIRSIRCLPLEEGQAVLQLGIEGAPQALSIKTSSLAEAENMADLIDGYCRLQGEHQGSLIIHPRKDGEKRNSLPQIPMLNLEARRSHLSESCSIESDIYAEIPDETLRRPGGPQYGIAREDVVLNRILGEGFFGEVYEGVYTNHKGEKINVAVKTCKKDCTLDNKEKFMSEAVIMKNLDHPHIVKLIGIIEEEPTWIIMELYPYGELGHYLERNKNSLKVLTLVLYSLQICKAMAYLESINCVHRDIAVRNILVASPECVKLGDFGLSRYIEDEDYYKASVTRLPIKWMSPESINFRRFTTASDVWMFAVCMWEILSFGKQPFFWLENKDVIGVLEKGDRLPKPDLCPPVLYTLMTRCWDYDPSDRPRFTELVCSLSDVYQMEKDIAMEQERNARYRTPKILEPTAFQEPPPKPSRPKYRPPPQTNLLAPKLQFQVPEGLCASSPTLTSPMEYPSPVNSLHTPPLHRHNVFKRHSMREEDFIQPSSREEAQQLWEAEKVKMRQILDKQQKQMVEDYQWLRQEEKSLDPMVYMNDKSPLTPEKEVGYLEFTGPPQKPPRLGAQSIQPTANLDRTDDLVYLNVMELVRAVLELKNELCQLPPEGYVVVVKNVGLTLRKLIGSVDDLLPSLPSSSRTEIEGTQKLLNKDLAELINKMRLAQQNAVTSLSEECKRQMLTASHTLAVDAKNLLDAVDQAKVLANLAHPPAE
# PTEN del growth = growth suppressors of cells with PTEN tumor suppressor deletion | HCT116 PTEN-null viability, CellTiter-Glo, 60 h; hits give low values | viability, % at 10 µM | 1.2% of 140,000 active;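 active means viability at or below a set limit, 4 SD under the median of all tested compounds, cut at about 3.7% in these data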;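 further: PTEN knockout HCT116 line with beta catenin targeted HCT116 as companion control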
# HCT116 bCat-KO = beta-catenin-lacking colon tumor cell growth suppression | AID 818 | HCT116 beta-catenin knockout viability, CellTiter-Glo, 60 h; hits give low values | viability, % at 10 µM | 1.5% of 140,000 active;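 active means viability at or under a set limit, the compound median less 4 SD, cut at about 6% in these data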;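 further: 0% = Hyamine 1622 control at 20 µM and 100% = untreated cell control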
# Active calls of the source: *; nt = no result shown. This excerpt belongs to a sample that is enriched for hits.
SMILES,Fibroblast inh,HUVEC inhibit,H69AR growth 86K,Pyk2 oligo antag,PTEN del growth,HCT116 bCat-KO
COc1ccc(-c2cn3c(C)c(C(=O)N4CCc5ccccc5C4)sc3n2)cc1,102.2,63.8,21.9*,nt,nt,nt
O=[N+]([O-])c1ccc(Cl)cc1Sc1nc2ccccc2o1,94.6,41.2,24.8*,0.45,8.6,9.4
CC(=O)Nc1nc(-c2ccccc2)nc(-c2ccccc2OC(C)=O)n1,nt,44.9,24.2*,-1.52,15.9,28.7
Cc1ccccc1N1CCN(c2ncnc3c2cnn3Cc2ccc(Cl)cc2)CC1,85.1,68.5,79.7,-0.29,55.0,23.9
COc1ccc(-c2cc(C#N)nc(N3CCNCC3)n2)cc1,2.0*,51.3,1.4*,0.78,0.4*,0.6*
CN1CCCN(C(c2ccccc2)c2ccc(Cl)cc2)CC1 (stereo unspecified),65.3,77.2,25.2*,nt,16.1,17.4
COc1ccc(NC(=S)N2CCN(Cc3ccco3)CC2)c(OC)c1,nt,nt,nt,nt,88.2,89.6
CC(C)C(=O)Nc1cccc(C(=O)OCC(=O)c2ccc(Cl)cc2Cl)c1,nt,nt,nt,-3.54*,105.9,93.2
Cc1ccc(N(NC(=O)C(O)(c2ccccc2)c2ccccc2)C(=O)CCl)cc1,nt,nt,nt,nt,3.4*,3.3*
O=C(CCc1ccccc1)Nc1ccc(Cl)cn1,56.9,52.8,29.8*,1.22,22.5,22.2
CC/C(C)=N/NC(=S)NCc1ccco1,nt,nt,nt,nt,92.7,93.2
Cc1cc(Nc2ccccc2)nc(NCc2ccccc2)n1,nt,nt,nt,nt,5.5,6.8
COc1ccc(-c2cnnc(N/N=C/c3ccc(O)c(O)c3)n2)cc1,nt,nt,nt,nt,2.9*,4.5*
Cc1onc(-c2c(F)cccc2Cl)c1C(=O)Nc1nnc(-c2ccccc2)s1,106.7,78.9,42.5,-3.06*,89.3,88.9
CC1CN(c2nc3c(c(=O)n(C)c(=O)n3C)n2Cc2c(F)cccc2Cl)CC(C)O1 (stereo unspecified),92.0,96.0,61.6,-0.27,82.5,82.0
COc1ccc(/C=C/C(=O)c2cc(F)ccc2OC(=O)c2ccc(OC)c(OC)c2)cc1OC,nt,nt,nt,nt,3.3*,2.9*
CC1=C(C)/C(=N\OS(=O)(=O)c2ccc(C)cc2)C=CC1=O,nt,nt,nt,nt,1.7*,1.8*
COc1ccccc1NC(=O)C1=C(C)Nc2nnnn2C1c1cc(Br)ccc1OC (stereo unspecified),83.1,91.5,16.7*,-1.15,59.3,43.9
O=C(CC1Nc2ccccc2NC1=O)Nc1cc(Cl)cc(Cl)c1 (stereo unspecified),100.9,75.0,44.3,-1.82,3.6*,1.9*
O=C(NNC(=O)c1ccc(Cl)cc1Cl)Nc1ccccc1,nt,nt,nt,nt,98.4,97.0
CCN(CC)S(=O)(=O)c1ccc(-c2nnc(SCc3nnc(-c4ccc(C)cc4)o3)o2)cc1,77.5,33.0,3.3*,0.1,78.6,76.3
COCCn1c(COc2ccc(C)cc2)nc2ccccc21,106.2,101.5,95.8,-1.01,69.6,70.5
CSc1nc2ccc3nc(NC(=O)c4ccccc4)sc3c2s1,97.3,109.2,32.2*,nt,79.6,89.9
Cc1ccnc(NC(=O)CCC2COc3ccccc3O2)c1 (stereo unspecified),98.5,95.3,101.3,0.07,95.5,92.5
O=C(/C=C/c1ccc(OCc2ccccc2)c(OCc2ccccc2)c1)c1cccnc1,nt,nt,nt,nt,1.6*,1.5*
SMILES,Fibroblast inh,HUVEC inhibit,H69AR growth 86K,Pyk2 oligo antag,PTEN del growth,HCT116 bCat-KO
Cc1cc(C)c(OCCNC(=O)c2ccccc2Sc2ccccc2C#N)c(C)c1,nt,nt,nt,nt,44.9,42.4
COC(=O)C1(c2ccccc2)NC(c2cccs2)C2C(=O)N(c3ccccc3)C(=O)C21 (stereo unspecified),99.0,110.8,80.9,-0.12,94.9,89.7
COc1ccc(C(=O)C(OC(=O)c2ccccc2)c2ccccc2)cc1 (stereo unspecified),nt,nt,nt,-1.28,89.7,80.2
Cc1ccc(N2C(=O)N(Cc3ccccc3C)c3ccccc3S2(=O)=O)cc1,nt,nt,nt,nt,91.6,81.4
Cc1nc(N)sc1C(=O)N/N=C/c1c[nH]c2ccccc12,nt,nt,nt,-0.11,40.2,42.6
Cc1ccccc1-c1nnc(Cc2ccccc2)o1,nt,nt,nt,nt,95.1,98.7
COc1ccc(C(c2nnnn2Cc2cccs2)N2CCN(c3ccc(F)cc3)CC2)cc1OC (stereo unspecified),97.2,108.2,71.7,-3.3*,74.4,80.6
COc1ccccc1NS(=O)(=O)c1cc([N+](=O)[O-])ccc1N/N=C/c1c[nH]c2ccccc12,nt,nt,nt,-2.95,17.6,35.8
